Laboratory results: ChEMBL document CHEMBL5724801, “EUbOPEN Chemogenomics Library - Multiplex” (2024)
Several values for one entry are separate records, joined by “and”; a condition that tells them apart may be missing. Identical values can stand only once.

tested on: HEK-293T; experiment: Multiplex assay against HEK293T; type: toxicity, cell-based; settings: human, 12 h, 1 µM, compound concentration 1 uM
Outline: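 Four dyes were applied at seeding to live cells: Hoechst33342, BioTracker Green Microtubule Cytoskeleton Dye, MitoTracker Red and Annexin V Alexa Fluor 680. Imaging after compound addition used a CQ1 microscope at 37°C and 5% CO2. CellPathfinder machine-learning gating then sorted cells into Hoechst high-intensity objects or normal cells, normal cells into healthy, pyknosed or fragmented nuclei, and pyknosed cells into mitotic or apoptotic, with tubulin, mitochondrial-mass and membrane-permeability phenotypes given as per cents of healthy-nucleus cells.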

SMILES	Population Apoptotic (%)	Population Fragmented Nuclei (%)	Population Hoechst High Intensity Objects (%)	Population Membrane Permeable-Phenotype (%)	Population Mitochondria Different-Phenotype (%)	Population Mitotic Cells (%)	Population Normal (%)	Population Pyknosed Nuclei (%)	Total Cell Count	Population Tubulin-Different-Phenotype (%)
FC(F)(F)c1ccccc1-c1cc(C(F)(F)F)c2[nH]c(C3=NOC4(CCCCC4)C3)nc2c1	5.48% and 14.05%	1.23% and 6.04%	0%	0%	43.68% and 36.84%	94.52% and 85.95%	100%	45.06% and 81.21%	324 and 149	–
CCOc1ccccc1C(=O)NCC1(N2CCN(CC)CC2)CCCCC1	17.61% and 11.57%	1.59% and 5.52%	0%	0.66% and 6.25%	–	82.39% and 88.43%	100%	50.48% and 83.45%	315 and 145	10.6% and 18.75%
Clc1ccccc1C(c1ccccc1)(c1ccccc1)n1cccn1	7.87% and 11.11%	1.79% and 6.3%	0%	0% and 5%	33.99% and 35%	92.13% and 88.89%	100%	37.8% and 77.95%	336 and 127	–
Cl.c1ccc2c(c1)CCC[C@H]2Nc1nc2ccccc2[nH]1	12.41% and 9.85%	1.91% and 2.52%	0.95% and 0.62%	0.58% and 0%	–	87.59% and 90.15%	99.05% and 99.38%	43.63% and 83.02%	317 and 160	–

same assay, conditions: human, 12 h, 10 µM, compound concentration 10 uM

SMILES	Population Apoptotic (%)	Population Fragmented Nuclei (%)	Population Hoechst High Intensity Objects (%)	Population Membrane Permeable-Phenotype (%)	Population Mitochondria Different-Phenotype (%)	Population Mitotic Cells (%)	Population Normal (%)	Population Pyknosed Nuclei (%)	Population Tubulin-Different-Phenotype (%)	Total Cell Count
FC(F)(F)c1ccccc1-c1cc(C(F)(F)F)c2[nH]c(C3=NOC4(CCCCC4)C3)nc2c1	11.51% and 25.77%	0.39% and 4.42%	0.78% and 0%	0%	32.17% and 18.18%	88.49% and 74.23%	99.22% and 100%	54.51% and 85.84%	40.87% and 45.45%	257 and 113
CCOc1ccccc1C(=O)NCC1(N2CCN(CC)CC2)CCCCC1	15.84% and 21.31%	1.84% and 5.41%	0% and 0.67%	0.85% and 0%	25.42% and 50%	84.16% and 78.69%	100% and 99.33%	61.96% and 82.43%	38.14% and 77.78%	326 and 149
Clc1ccccc1C(c1ccccc1)(c1ccccc1)n1cccn1	10.45% and 10.49%	2.33% and 0.57%	0.33% and 0%	0%	33.96% and 33.33%	89.55% and 89.51%	99.67% and 100%	44.67% and 82.18%	–	301 and 174
Cl.c1ccc2c(c1)CCC[C@H]2Nc1nc2ccccc2[nH]1	7.19% and 13.79%	2.56% and 5.8%	0.57% and 0%	0%	–	92.81% and 86.21%	99.43% and 100%	47.58% and 84.06%	–	353 and 138

same assay, conditions: human, 12 h, 10 µM, compound concentration 10 uM

SMILES	Population Healthy Nuclei (%)
CCOc1ccccc1C(=O)NCC1(N2CCN(CC)CC2)CCCCC1	36.2% and 12.16%

same assay, conditions: human, 24 h, 1 µM, compound concentration 1 uM

SMILES	Population Apoptotic (%)	Population Fragmented Nuclei (%)	Population Hoechst High Intensity Objects (%)	Population Membrane Permeable-Phenotype (%)	Population Mitochondria Different-Phenotype (%)	Population Mitotic Cells (%)	Population Normal (%)	Population Tubulin-Different-Phenotype (%)	Population Pyknosed Nuclei (%)	Total Cell Count
FC(F)(F)c1ccccc1-c1cc(C(F)(F)F)c2[nH]c(C3=NOC4(CCCCC4)C3)nc2c1	10.89% and 15.53%	1.48% and 2.1%	0%	0.93% and 5.41%	18.75% and 24.32%	89.11% and 84.47%	100%	18.29% and 21.62%	–	–
CCOc1ccccc1C(=O)NCC1(N2CCN(CC)CC2)CCCCC1	13.73% and 14.84%	1% and 7.69%	0.2% and 0.59%	2.05% and 0%	24.34% and 10.71%	86.27% and 85.16%	99.8% and 99.41%	21.41% and 10.71%	30.66% and 75.74%	500 and 170
Clc1ccccc1C(c1ccccc1)(c1ccccc1)n1cccn1	11.32% and 14.85%	0.96% and 6.08%	0.19% and 0%	0.49% and 2.63%	14.43% and 13.16%	88.68% and 85.15%	99.81% and 100%	9.78% and 7.89%	–	–
Cl.c1ccc2c(c1)CCC[C@H]2Nc1nc2ccccc2[nH]1	15.19% and 12.5%	2.28% and 0.59%	0%	1.6% and 2.04%	–	84.81% and 87.5%	100%	15.97% and 10.2%	32.78% and 70.59%	482 and 170

same assay, conditions: human, 24 h, 1 µM, compound concentration 1 uM

SMILES	Population Healthy Nuclei (%)
Cl.c1ccc2c(c1)CCC[C@H]2Nc1nc2ccccc2[nH]1	64.94% and 28.82%

same assay, conditions: human, 24 h, 10 µM, compound concentration 10 uM

SMILES	Population Apoptotic (%)	Population Fragmented Nuclei (%)	Population Hoechst High Intensity Objects (%)	Population Membrane Permeable-Phenotype (%)	Population Mitochondria Different-Phenotype (%)	Population Mitotic Cells (%)	Population Normal (%)	Population Pyknosed Nuclei (%)	Population Tubulin-Different-Phenotype (%)	Total Cell Count
FC(F)(F)c1ccccc1-c1cc(C(F)(F)F)c2[nH]c(C3=NOC4(CCCCC4)C3)nc2c1	37.98% and 40%	1.06% and 5.51%	0.7% and 0%	0.66% and 0%	57.89% and 50%	62.02% and 60%	99.3% and 100%	45.42% and 86.61%	72.37% and 30%	286 and 127
CCOc1ccccc1C(=O)NCC1(N2CCN(CC)CC2)CCCCC1	40.41% and 45.37%	1.63% and 6.29%	0%	1.45% and 0%	39.49% and 42.31%	59.59% and 54.63%	100%	34.03% and 75.52%	64.13% and 73.08%	429 and 143
Clc1ccccc1C(c1ccccc1)(c1ccccc1)n1cccn1	19.64% and 15.94%	2.8% and 0.54%	0.23% and 0%	1.31% and 0%	27.87% and 13.33%	80.36% and 84.06%	99.77% and 100%	26.11% and 75%	–	430 and 184
Cl.c1ccc2c(c1)CCC[C@H]2Nc1nc2ccccc2[nH]1	10.9% and 23.53%	2.57% and 5.7%	0%	2.68% and 0%	18.75% and 10%	89.1% and 76.47%	100%	30.89% and 75.32%	23.81% and 10%	–

same assay, conditions: human, 24 h, 10 µM, compound concentration 10 uM

SMILES	Population Healthy Nuclei (%)
Clc1ccccc1C(c1ccccc1)(c1ccccc1)n1cccn1	71.1% and 24.46%

same assay, conditions: human, 48 h, 1 µM, compound concentration 1 uM

SMILES	Population Fragmented Nuclei (%)	Population Healthy Nuclei (%)	Population Hoechst High Intensity Objects (%)	Population Membrane Permeable-Phenotype (%)	Population Mitochondria Different-Phenotype (%)	Population Mitotic Cells (%)	Population Normal (%)	Population Apoptotic (%)	Population Pyknosed Nuclei (%)
FC(F)(F)c1ccccc1-c1cc(C(F)(F)F)c2[nH]c(C3=NOC4(CCCCC4)C3)nc2c1	2% and 1.31%	85.85% and 52.94%	0%	4.66% and 2.47%	18.43% and 25.93%	94.52% and 78.57%	100%	–	–
CCOc1ccccc1C(=O)NCC1(N2CCN(CC)CC2)CCCCC1	1.56% and 2.66%	84.02% and 40.96%	0%	5.34% and 1.3%	24.83% and 45.45%	94.59% and 81.13%	100%	–	–
Clc1ccccc1C(c1ccccc1)(c1ccccc1)n1cccn1	3.42% and 3.98%	87.9% and 72.12%	0% and 1.74%	5.37% and 2.45%	12.03% and 23.31%	92.11% and 87.04%	100% and 98.26%	7.89% and 12.96%	8.68% and 23.89%
Cl.c1ccc2c(c1)CCC[C@H]2Nc1nc2ccccc2[nH]1	2.18% and 2.63%	84.41% and 64.04%	0% and 0.44%	3.88% and 2.74%	18.59% and 17.81%	91.85% and 78.95%	100% and 99.56%	8.15% and 21.05%	13.41% and 33.33%

same assay, conditions: human, 48 h, 10 µM, compound concentration 10 uM

SMILES	Population Apoptotic (%)	Population Fragmented Nuclei (%)	Population Healthy Nuclei (%)	Population Hoechst High Intensity Objects (%)	Population Membrane Permeable-Phenotype (%)	Population Mitochondria Different-Phenotype (%)	Population Mitotic Cells (%)	Population Normal (%)	Population Pyknosed Nuclei (%)
FC(F)(F)c1ccccc1-c1cc(C(F)(F)F)c2[nH]c(C3=NOC4(CCCCC4)C3)nc2c1	29.75% and 35.21%	1.37% and 5.17%	74.95% and 33.62%	0%	3.92% and 2.56%	79.11% and 61.54%	70.25% and 64.79%	100%	23.68% and 61.21%
CCOc1ccccc1C(=O)NCC1(N2CCN(CC)CC2)CCCCC1	21.8% and 42.22%	2.46% and 4.08%	79.37% and 50%	0.14% and 1.01%	3.96% and 3.06%	67.81% and 74.49%	78.2% and 57.78%	99.86% and 98.99%	18.17% and 45.92%
Clc1ccccc1C(c1ccccc1)(c1ccccc1)n1cccn1	9.93% and 27.4%	4.13% and 2.25%	81.99% and 70.41%	0%	8.52% and 2.66%	24.73% and 43.09%	90.07% and 72.6%	100%	13.88% and 27.34%
Cl.c1ccc2c(c1)CCC[C@H]2Nc1nc2ccccc2[nH]1	–	2.01% and 3.85%	79.3% and 55.49%	0.32% and 0%	5.99% and 1.98%	26.23% and 33.66%	94.35% and 78.38%	99.68% and 100%	18.69% and 40.66%
